High-throughput results as filed in PubChem BioAssay.
This excerpt belongs to a sample that is enriched for hits.
Insulin prom act: TRM-6 insulin promoter activation. activation, % at 2 µM. TRM-6 cells (human fetal islet line), insulin promoter eGFP reporter, imaging; plate-scaled: unstimulated 0, stimulated control 100. 0.81% of 130,000 active;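 active = activation at 2 µM above a set limit, confirmed on inspection of the cell images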;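 note: share of cells whose green reporter signal exceeds an intensity cutoff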
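System – TRM-6 insulin promoter–eGFP reporter cells · Probe or stimulus – 0.75 µM tamoxifen as reporter inducer · Dosing – single-point 2 µM compound dose · Incubation – tamoxifen pre-incubation 15 h overnight, then compound exposure 48 h at 37 °C · Measured by – fixed-cell fluorescence microscopy, eGFP plus Hoechst · Evaluation – percent GFP-positive cells normalized to per-plate controls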
* marks the source's active call; other numbers are inactive results.

SMILES	Insulin prom act
CSCCC(NC(=O)CCN1C(=O)c2ccccc2C1=O)C(=O)O (stereo not given)	6
CC(c1ccccc1)N1CCc2[nH]c(=S)[nH]c(=O)c2C1 (stereo not given)	-91
COc1ccccc1N1CCN(CC(=O)Nc2ccc(-n3cnnn3)cc2)CC1	0
O=C(N/C(=C\c1cccc([N+](=O)[O-])c1)C(=O)N1CCOCC1)c1ccc([N+](=O)[O-])cc1	-5
CCOC(=O)/C(C#N)=C1/C=CN(Cc2ccccc2)C=N1	-6
FC(F)(F)c1cccc(-c2nnc(-c3ccccc3)c(N3CCOCC3)n2)c1	233*
S=C(NCc1ccccc1)N1CCn2cccc2C1c1cccnc1 (stereo not given)	124*
CCc1cc(OCCCSc2nc(C)cc(=O)[nH]2)ccc1Cl	9
COc1ccc(CCc2nnc(CCC(=O)NCCc3ncccc3C)o2)cc1	4
Cc1cccc(NC(=O)NCCc2c[nH]c3ccccc23)c1	3
CCN(CC)CCOc1ccc(/C(=C(/Cl)c2ccccc2)c2ccccc2)cc1	280*
CS(=O)(=O)N(CC(=O)NC1CCCC1)Cc1ccc(Cl)cc1	-3
Cc1cccc(NC(=O)Cn2nnc3ccccc32)c1	7
Cc1nc2ccc(Cl)cc2c(-c2ccccc2F)c1CC(=O)O	9
CCOC(=O)C1=C(c2ccccc2)OC(N)=C(C#N)C1c1cccnc1 (stereo not given)	-7
Cc1c(O)cc2n(c1=O)-c1ccccc1C2(C)C	235
Cc1cc(Cl)c(OCCN2C(=O)NC(C)(C)C2=O)c(Br)c1	538*
O=C(CNC(=O)c1ccco1)OCc1ccc(Cl)cc1	-8
CC1CCN(C(=S)c2cn(Cc3cccc(F)c3)c3ccccc23)CC1	8
O=C(NC(Cc1ccccc1)c1nc2ccccc2[nH]1)C1CC(=O)N(c2ccc3c(c2)OCCO3)C1 (stereo not given)	6
COc1ccc(-c2cc(C(=O)NCC(C)C)no2)cc1	-6
COCC(C)NC(=O)c1cccc(Cl)c1 (stereo not given)	0
O=C(N/N=C/C1CC2CCC1C2)c1ccc2c(c1)OCO2 (stereo not given)	0
COc1ccc(NS(=O)(=O)c2ccc(O)c(NC(=O)c3cc4c(C)nn(-c5ccc(F)cc5)c4s3)c2)cc1	-85
FC(F)(F)c1cc(-c2cccs2)nc2nc(N3CCOCC3)sc12	8
SMILES	Insulin prom act
Nc1nc(SCC(=O)Nc2ccc(Br)cc2F)n[nH]1	-75
CC(=O)c1c(C)[nH]c(C(=O)CSc2nnc(-c3ccccc3)o2)c1C	-3
O=C(Nc1sccc1C(=O)N1CCOCC1)c1cccnc1	0
COc1ccc(C2(CNC(=O)Cc3ccc(OC)c(OC)c3)CCOCC2)cc1	-8
Cc1c(Cl)c([N+](=O)[O-])nn1CCCC(=O)NCCc1ccccc1	109
COC(=O)[C@@]1(Cc2ccc(OC)cc2)[C@H]2c3cc(C(=O)N4CCCC4)n(CCn4cc([N+](=O)[O-])nc4C)c3C[C@H]2CN1C(=O)c1ccccc1	-5
O=C(Nc1ccccc1C(=O)NCc1ccco1)NC1CCCCC1	-10
CCN(C(=O)CCc1nc(-c2ccccc2F)no1)c1cc(OC)ccc1OC	-8
CCc1ccc(C(C(=O)NC(C)(C)CC)N(Cc2ccco2)C(=O)Cn2nnc3ccccc32)cc1 (stereo not given)	360
CCOc1ccccc1C(=O)N1c2ccccc2Sc2ccccc21	100*
COc1ccc(CN2C(=O)c3cccnc3C2Nc2cc(Cl)c(OC)cc2OC)cc1 (stereo not given)	136*
C1CCN(c2c3c(nc4nnnn24)CCCC3)CC1	-6
C[C@@H](O)C1NC(=O)[C@H](CCCCN)NC(=O)c2cc([N+](=O)[O-])cc(I)c2OCC[C@@H](C(N)=O)NC1=O (stereo not given in full)	9
OC1CCCN(CC(O)c2ccccc2)C1 (stereo not given)	0
O=C(CSc1nnnn1C1CCCC1)Nc1cccc(NC(=O)c2ccco2)c1	830*
CC(C)(C)OC(=O)C(Cl)(C(=O)OC(C)(C)C)c1ccc2nnnn2n1	-8
CC(C)(C)NC(=O)/C(=C/c1ccccc1F)NC(=O)c1ccc([N+](=O)[O-])cc1	0
COc1ccccc1-c1c(C#N)c(N)nc2c1CCc1ccccc1-2	9
CC(=O)N1C(=S)NC(=O)/C1=C1/C(=O)N(CC(=O)Nc2cccc(C)c2)c2ccccc21	108*
O=C(CN1C(=O)c2cccc3cccc(c23)C1=O)N1CCOCC1	-8
CCCN1C=CC(=C/C=C(\C#N)C(=O)OCC)C=C1	141*
CN(CC(=O)Nc1c(Cl)cccc1Cl)C(=O)CCCN1C(=O)c2ccccc2C1=O	-8
O=C1NC(=O)C2(COC(c3ccncc3)OC2)S1 (stereo not given)	3
COc1cc(OC)cc(-c2nn[nH]n2)c1	-3
Cc1ccnc(NS(=O)(=O)c2ccc(NS(=O)(=O)c3ccccc3)cc2)n1	314
SMILES	Insulin prom act
CCOC(=O)CC(N)c1ccc2c(c1)OCO2 (stereo not given)	0
Cc1ccc(Nc2nc(NCC3CCCO3)nc(N)c2[N+](=O)[O-])cc1C (stereo not given)	5
CC(C)Cc1ccc(C(C)C(=O)O)cc1 (stereo not given)	5
O=C(CN(Cc1ccc2c(c1)OCO2)C(=O)c1cnsn1)NC1CCCC1	8
Cc1cccc(-c2nc(CN3CCCC(C(=O)NC4CCCCCC4)C3)c(C)o2)c1 (stereo not given)	171*
O=C(NCC1CCCO1)NC1CCCCC1 (stereo not given)	-7
COC(=O)c1nn(C23CC4CC(CC(C4)C2)C3)c2c1C(=O)N(c1ccc(Br)cc1)C2=O	0
CN=c1sc2ccccc2n1CC(O)COCc1ccco1 (stereo not given)	-7
CC(=O)Oc1cccc(N2C(=O)c3ccc(C(=O)Nc4c[nH]c(=O)[nH]c4=O)cc3C2=O)c1	214*
O=C(NC(=S)Nc1ccc(N2CCOCC2)cc1)c1cncc(Br)c1	-67
CCC(CC)C(=O)N1CCN(Cc2nc3ccccc3c(=O)[nH]2)CC1	-10
Cc1cccc(N2C(=O)NC3(CCCCC3)C2=O)c1	78*
CCC(CC)c1nnc(NC(=O)CS(=O)(=O)Cc2ccccc2)s1	-43
CC(C)NC(=O)c1cc2ccccc2o1	-27
CCC(NC(=O)COc1ccc([N+](=O)[O-])cc1)c1ccccc1 (stereo not given)	-67
COCCNC(=O)COC(=O)/C=C/c1cnc2ccccc2n1	9
Cc1ccc(CC2SC(=O)NC2=O)cc1Cl (stereo not given)	9
Cc1nn(Cc2ccc(Cl)cc2Cl)c(C)c1NC(=O)Cn1nc([N+](=O)[O-])c(Cl)c1C	650*
CC(=O)CC(=O)Nc1ccccc1NC(C)=O	55
CC(C)C(NS(=O)(=O)c1cccs1)C(=O)NCc1ccc2c(c1)OCO2 (stereo not given)	162*
CC(=O)Nc1ccc(S(=O)(=O)N(C)CC(=O)OCC(=O)c2cc(C)n(-c3ccc4c(c3)OCO4)c2C)cc1	3
O=c1c([N+](=O)[O-])cccn1Cc1cccc(Cl)c1	0
COc1cc(CNCc2cccs2)ccc1OCC(N)=O	2
CNC(=S)Nc1cc(OC)ccc1OC	7
Cn1c(=O)oc2cc(S(=O)(=O)NCCC(=O)N3CCc4ccccc4C3)ccc21	8
SMILES	Insulin prom act
COc1ccc(N/C=C\C(=O)c2ccc3c(c2)OCO3)cc1	6
CCOC(=O)N1CCC2(CC1)C(C#N)=C(N)Oc1c2c(C)nn1-c1cccc(Cl)c1	0
Cc1noc(C)c1S(=O)(=O)N1CCCC(C(=O)NC2CCCCC2)C1 (stereo not given)	-8
Cc1c2c(c(C)n1C)C(C(=O)NC1CCCCC1)N(Cc1ccccc1)C2=O (stereo not given)	0
COc1ccc(-c2noc(CCC(=O)N3CCC(C)CC3)n2)cc1	113
CCC1Cc2c(nc3c4c(nc(N5CCOCC5)c(C#N)c24)NC(C)=N3)O1 (stereo not given)	23
O=C(OCCN1C(=O)c2cccc3c(N4CCOCC4)ccc(c23)C1=O)c1cc(Cl)cc(Cl)c1	204*
CCc1nnc(NC(=O)CCC(=O)N2CCN(C3c4ccccc4-c4ccccc43)CC2)s1	7
